Activity calls are given as the source filed them. No cut-off for these calls is given here.
Tests used:
[1] = biological target: T1, Fatty-acid amide hydrolase 1 (Homo sapiens) (UniProt O00519); assay: Inhibition of human recombinant MBP-tagged FAAH expressed in Escherichia coli cells at 1 uM using AAMCA as substrate incubated for 15 mins followed by substrate addition and measured after every 20 mins for 4 hrs by fluorescence based assay relative to control
T1 sequence (whole entry): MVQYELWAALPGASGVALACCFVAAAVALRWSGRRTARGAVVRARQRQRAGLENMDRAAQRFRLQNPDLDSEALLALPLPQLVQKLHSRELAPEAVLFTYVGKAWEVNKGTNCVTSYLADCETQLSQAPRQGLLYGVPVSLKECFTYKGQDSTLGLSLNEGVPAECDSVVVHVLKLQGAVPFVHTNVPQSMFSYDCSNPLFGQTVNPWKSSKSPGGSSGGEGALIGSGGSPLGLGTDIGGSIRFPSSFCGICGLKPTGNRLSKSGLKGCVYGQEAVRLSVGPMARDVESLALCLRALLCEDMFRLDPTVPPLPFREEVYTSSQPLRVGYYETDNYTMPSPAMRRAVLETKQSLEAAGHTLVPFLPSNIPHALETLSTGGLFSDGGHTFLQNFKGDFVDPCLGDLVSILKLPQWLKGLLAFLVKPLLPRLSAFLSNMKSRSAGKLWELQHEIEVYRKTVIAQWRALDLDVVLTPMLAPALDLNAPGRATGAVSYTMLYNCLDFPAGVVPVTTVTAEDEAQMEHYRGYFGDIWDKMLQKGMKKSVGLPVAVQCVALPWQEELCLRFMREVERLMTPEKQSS
How it was run: (§1)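 Fluorescent FAAH assay with arachidonoyl 7-amino-4-methylcoumarin amide as substrate; compound tested at a single concentration of 1 µM; percent inhibition reported.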

[2] = biological target: Cannabinoid receptor 2 (Mus musculus) (UniProt P47936); assay: Displacement of [3H]CP55940 from mouse CB2 receptor expressed in HEK293 cells by competition-equilibrium binding analysis; format: cell-based
How it was run: (§2)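 HEK293 cell membranes expressing mouse or human CB2; competition-equilibrium binding against [3H]CP-55,940.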

[3] = biological target: T2, Monoglyceride lipase (Homo sapiens) (UniProt Q99685); details: at 1 µM
T2 sequence (whole entry): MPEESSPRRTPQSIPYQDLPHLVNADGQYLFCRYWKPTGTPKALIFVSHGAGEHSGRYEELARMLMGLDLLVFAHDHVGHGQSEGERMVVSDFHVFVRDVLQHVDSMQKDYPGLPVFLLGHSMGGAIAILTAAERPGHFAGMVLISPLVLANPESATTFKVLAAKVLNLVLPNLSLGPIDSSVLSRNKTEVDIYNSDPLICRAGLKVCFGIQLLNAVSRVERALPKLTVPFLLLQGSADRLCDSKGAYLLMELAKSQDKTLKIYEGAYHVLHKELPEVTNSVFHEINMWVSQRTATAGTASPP

[4] = biological target: Cannabinoid receptor 1 (Rattus norvegicus) (UniProt P20272); assay: Displacement of [3H]CP55940 from CB1 receptor in rat brain by competition-equilibrium binding analysis; format: tissue-based
How it was run: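 Rat brain membranes as CB1 source; competition-equilibrium binding against [3H]CP-55,940.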
Target sequence in this assay (P20272 whole entry): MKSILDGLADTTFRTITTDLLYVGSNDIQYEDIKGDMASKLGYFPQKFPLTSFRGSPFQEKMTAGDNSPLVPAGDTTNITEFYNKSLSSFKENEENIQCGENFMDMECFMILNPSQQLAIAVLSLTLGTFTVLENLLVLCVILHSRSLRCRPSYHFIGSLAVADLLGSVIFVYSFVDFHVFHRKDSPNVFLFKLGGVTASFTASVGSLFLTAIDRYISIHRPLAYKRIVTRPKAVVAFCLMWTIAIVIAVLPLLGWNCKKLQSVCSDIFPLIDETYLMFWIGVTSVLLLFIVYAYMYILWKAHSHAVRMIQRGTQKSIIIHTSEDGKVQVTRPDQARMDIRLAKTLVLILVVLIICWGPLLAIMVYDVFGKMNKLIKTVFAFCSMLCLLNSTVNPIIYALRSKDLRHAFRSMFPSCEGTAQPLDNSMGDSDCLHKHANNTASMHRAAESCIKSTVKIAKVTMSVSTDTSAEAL

[5] = biological target: T3, Fatty-acid amide hydrolase 1 (Rattus norvegicus) (UniProt P97612); assay: Inhibition of rat recombinant His/GST-tagged FAAH expressed in Escherichia coli cells at 1 uM using AAMCA as substrate incubated for 15 mins followed by substrate addition and measured after every 20 mins for 4 hrs by fluorescence based assay relative to control; how it was run: as §1
T3 sequence (whole entry): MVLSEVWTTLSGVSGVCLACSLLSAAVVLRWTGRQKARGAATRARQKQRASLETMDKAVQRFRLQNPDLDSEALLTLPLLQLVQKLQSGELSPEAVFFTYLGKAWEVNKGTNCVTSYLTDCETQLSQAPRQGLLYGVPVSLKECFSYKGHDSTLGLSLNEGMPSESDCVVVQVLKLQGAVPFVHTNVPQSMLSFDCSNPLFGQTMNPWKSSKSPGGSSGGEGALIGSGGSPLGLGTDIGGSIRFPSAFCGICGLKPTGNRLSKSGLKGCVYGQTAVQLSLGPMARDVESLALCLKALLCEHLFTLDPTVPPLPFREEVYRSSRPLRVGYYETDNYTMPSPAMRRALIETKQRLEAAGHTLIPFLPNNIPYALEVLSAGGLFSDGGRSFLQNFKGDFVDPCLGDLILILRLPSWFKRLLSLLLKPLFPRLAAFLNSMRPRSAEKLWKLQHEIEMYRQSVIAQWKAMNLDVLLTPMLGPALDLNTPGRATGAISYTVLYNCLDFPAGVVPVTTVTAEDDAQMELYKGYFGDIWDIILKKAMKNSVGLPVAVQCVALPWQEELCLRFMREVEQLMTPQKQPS

[6] = biological target: Cannabinoid receptor 2 (Homo sapiens) (UniProt P34972); assay: Displacement of [3H]CP55940 from human CB2 receptor expressed in HEK293 cells by competition-equilibrium binding analysis; format: cell-based; how it was run: as §2
[7] = biological target: Cannabinoid receptor 1 (Rattus norvegicus) (UniProt P20272); assay: Displacement of [3H]CP55940 from CB1 receptor in rat brain by competition-equilibrium binding analysis
Target sequence in this assay (P20272 whole entry, looked up): as the sequence (P20272 whole entry) above

[8] = Stability in rat liver microsomes assessed as half life; format: ADME, Microsome
How it was run: (§3)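 Stability assessed as half-life in human, rat and mouse plasma and gastric fluid, and in human, rat and mouse liver microsomal preparations.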

[9] = biological target: T4, Fatty-acid amide hydrolase 1 (Homo sapiens, UniProt O00519); assay: Inhibition of human recombinant MBP-tagged FAAH expressed in Escherichia coli cells using AAMCA as substrate incubated for 15 mins followed by substrate addition and measured after every 20 mins for 4 hrs by fluorescence based assay
T4 sequence (O00519 whole entry): T1 sequence (whole entry)
How it was run: (§4)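 Fluorescent enzyme assay in throughput format. Human recombinant FAAH or purified rat FAAH used arachidonoyl 7-amino-4-methylcoumarin amide as substrate; human recombinant MGL was run by a similar fluorometric procedure.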

[10] = Stability in mouse gastric fluid assessed as half life; format: ADME, tissue-based, Gastric juice; how it was run: as §3
[11] = Ratio of IC50 for rat recombinant His/GST-tagged FAAH expressed in Escherichia coli cells to IC50 for human recombinant MBP-tagged FAAH expressed in Escherichia coli cells by fluorescence based assay
[12] = biological target: T5, Fatty-acid amide hydrolase 1 (Rattus norvegicus, UniProt P97612); assay: Inhibition of rat recombinant His/GST-tagged FAAH expressed in Escherichia coli cells using AAMCA as substrate incubated for 15 mins followed by substrate addition and measured after every 20 mins for 4 hrs by fluorescence based assay; how it was run: as §4
T5 sequence (P97612 whole entry): T3 sequence (whole entry)

[13] = Drug concentration in plasma (unknown origin) at 2 mg/kg, iv measured after 15 mins; format: ADME, organism-based
How it was run: (§5)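 Cassette pharmacokinetics: compounds given together at 2 mg/kg iv; brain and plasma levels (µg/mL) measured at 15 min.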

[14] = Selectivity ratio of IC50 for human full length ABHD6 expressed in Escherichia coli cells to IC50 for rat recombinant His/GST-tagged FAAH expressed in Escherichia coli cells by fluorescence based assay
[15] = Stability in rat gastric fluid assessed as half life; format: ADME, tissue-based, Gastric juice; how it was run: as §3
[16] = Stability in human liver microsomes assessed as half life; format: ADME, Microsome; how it was run: as §3
[17] = Stability in mouse plasma assessed as half life; format: ADME, cell-free; how it was run: as §3
Homo sapiens [18] = species on record: Homo sapiens; assay: Selectivity ratio of IC50 for human full length ABHD6 expressed in Escherichia coli cells to IC50 for human recombinant MBP-tagged FAAH expressed in Escherichia coli cells by fluorescence based assay
[19] = Stability in rat plasma assessed as half life; format: ADME, cell-free; how it was run: as §3
[20] = Drug concentration in brain (unknown origin) at 2 mg/kg, iv measured after 15 mins; format: ADME, organism-based; details: read-out: Ct; how it was run: as §5
[21] = Stability in human gastric fluid assessed as half life; format: ADME, tissue-based, Gastric juice; how it was run: as §3
[22] = Stability in human plasma assessed as half life; format: ADME, cell-free; how it was run: as §3
[23] = Selectivity ratio of IC50 for human recombinant His-tagged MGL expressed in Escherichia coli BL21 DE3 cells to IC50 for rat recombinant His/GST-tagged FAAH expressed in Escherichia coli cells by fluorescence based assay
Monoglyceride lipase = biological target: T6, Monoglyceride lipase (Homo sapiens, UniProt Q99685); assay: Inhibition of human recombinant His-tagged MGL expressed in Escherichia coli BL21 DE3 cells using AHMMCE as substrate preincubated with enzyme for 15 mins followed by substrate addition and measured after every 15 mins for 3 hrs by fluorescence based assay; how it was run: as §4
T6 sequence (Q99685 whole entry): T2 sequence (whole entry)

Homo sapiens [24] = species on record: Homo sapiens; assay: Selectivity ratio of IC50 for human recombinant His-tagged MGL expressed in Escherichia coli BL21 DE3 cells to IC50 for human recombinant MBP-tagged FAAH expressed in Escherichia coli cells by fluorescence based assay
[25] = Stability in mouse liver microsomes assessed as half life; format: ADME, Microsome; how it was run: as §3
[26] = biological target: T7, Monoacylglycerol lipase ABHD6 (Rattus norvegicus) (UniProt Q5XI64); assay: Inhibition of ABHD6 in rat brain at 10 uM incubated for 30 mins followed by incubation with FP-Rh probe for 45 mins by ABPP assay; format: tissue-based
T7 sequence (whole entry): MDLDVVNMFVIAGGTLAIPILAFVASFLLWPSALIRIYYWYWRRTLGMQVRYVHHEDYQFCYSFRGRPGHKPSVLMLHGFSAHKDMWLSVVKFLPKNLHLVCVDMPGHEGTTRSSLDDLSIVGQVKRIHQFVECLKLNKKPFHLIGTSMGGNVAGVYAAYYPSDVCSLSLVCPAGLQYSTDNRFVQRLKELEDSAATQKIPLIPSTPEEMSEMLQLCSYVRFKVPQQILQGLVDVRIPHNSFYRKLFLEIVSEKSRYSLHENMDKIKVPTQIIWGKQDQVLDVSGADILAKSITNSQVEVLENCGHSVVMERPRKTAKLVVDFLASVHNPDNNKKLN
How it was run: (§6)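 Gel-based competitive ABPP on rat brain membrane homogenates (10 mg/mL protein). Compound at 1 and 10 μM or DMSO for 30 min at room temperature, then 10 μM rhodamine-tagged fluorophosphonate probe for 45 min at room temperature. FAAH was run with a reference FAAH inhibitor at 10 μM as positive control. Serine hydrolase labelling read by in-gel fluorescence.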

[27] = biological target: T8, Monoglyceride lipase (Rattus norvegicus) (UniProt Q8R431); assay: Inhibition of MGL in rat brain at 10 uM incubated for 30 mins followed by incubation with FP-Rh probe for 45 mins by ABPP assay; format: tissue-based; how it was run: as §6
T8 sequence (whole entry): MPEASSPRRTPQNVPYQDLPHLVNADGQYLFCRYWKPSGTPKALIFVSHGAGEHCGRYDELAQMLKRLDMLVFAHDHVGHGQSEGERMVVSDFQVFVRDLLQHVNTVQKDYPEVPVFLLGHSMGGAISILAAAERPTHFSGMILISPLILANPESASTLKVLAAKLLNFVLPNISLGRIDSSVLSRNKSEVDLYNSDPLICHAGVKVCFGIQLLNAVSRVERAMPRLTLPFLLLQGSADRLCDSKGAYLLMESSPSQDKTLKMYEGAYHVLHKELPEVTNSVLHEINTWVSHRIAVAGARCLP

[28] = biological target: T3, Fatty-acid amide hydrolase 1 (Rattus norvegicus); assay: Inhibition of FAAH in rat brain at 10 uM incubated for 30 mins followed by incubation with FP-Rh probe for 45 mins by ABPP assay; format: tissue-based; how it was run: as §6

Chain of Cannabinoid receptor 2 (Homo sapiens) (P34972 whole entry): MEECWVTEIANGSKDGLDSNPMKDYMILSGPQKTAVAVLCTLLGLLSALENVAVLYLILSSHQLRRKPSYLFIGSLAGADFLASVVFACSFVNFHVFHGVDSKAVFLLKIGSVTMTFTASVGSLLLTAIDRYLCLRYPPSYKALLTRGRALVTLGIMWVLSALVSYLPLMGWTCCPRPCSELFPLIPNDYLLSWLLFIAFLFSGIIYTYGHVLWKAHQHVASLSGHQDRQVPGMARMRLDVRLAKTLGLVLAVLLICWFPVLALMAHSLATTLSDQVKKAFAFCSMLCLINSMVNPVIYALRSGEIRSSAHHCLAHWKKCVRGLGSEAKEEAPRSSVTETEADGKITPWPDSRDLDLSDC
Chain of Cannabinoid receptor 2 (Mus musculus) (P47936 whole entry): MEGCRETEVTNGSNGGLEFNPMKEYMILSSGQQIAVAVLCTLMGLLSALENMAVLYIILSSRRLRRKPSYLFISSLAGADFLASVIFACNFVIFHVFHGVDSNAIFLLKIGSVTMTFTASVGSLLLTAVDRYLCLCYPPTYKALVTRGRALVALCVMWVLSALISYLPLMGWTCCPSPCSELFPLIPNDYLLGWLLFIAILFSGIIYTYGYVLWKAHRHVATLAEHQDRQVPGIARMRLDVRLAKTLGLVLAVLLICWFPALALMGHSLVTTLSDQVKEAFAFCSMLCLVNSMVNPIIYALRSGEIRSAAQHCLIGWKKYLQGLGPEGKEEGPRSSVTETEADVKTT

Compound | inhibition [1] | Activity [2] | inhibition [3] | Activity [4] | inhibition [5] | Activity [6] | Activity [7] | half-life [8] [min] | IC50 [9] [nM] | half-life [10] [min] | Ratio IC50 [11] | IC50 [12] [nM] | Ratio IC50 [14] | half-life [15] [min] | half-life [16] [min] | half-life [17] [min] | Ratio IC50 (Homo sapiens [18]) | half-life [19] [min] | half-life [21] [min] | half-life [22] [min] | further results
O=C(Nc1cccc(N2CCS(=O)(=O)CC2)c1)N1CCC(c2ccccc2)CC1 | inactive | inactive | inactive | inactive | inactive | inactive | inactive | – | – | – | – | – | – | – | – | – | – | – | – | – | –
O=C(Nc1cccc(N2CCS(=O)(=O)CC2)c1)N1CCN(c2ccccc2)CC1 | inactive | inactive | inactive | inactive | inactive | inactive | inactive | – | – | – | – | – | – | – | – | – | – | – | – | – | –
CN(C)c1ccc(C2CCN(C(=O)Oc3cccc(N4CCS(=O)(=O)CC4)c3)CC2)cc1 | – | inactive | – | inactive | – | inactive | inactive | 15 to 25 | 2.4 | > 60 | 2 to 3 | 6.9 | > 1000 | > 60 | 15 to 25 | > 60 | > 1000 | > 60 | > 60 | > 60 | concentration at 0.25 h [13]: 746 ng/mL; concentration at 0.25 h [20]: 1110 ng/mL; Ratio IC50 [23]: > 1000; IC50 (Monoglyceride lipase): > 1000 nM; Ratio IC50 (Homo sapiens [24]): > 1000; half-life [25]: 15 to 25 min
O=C(Oc1cccc(N2CCS(=O)(=O)CC2)c1)N1CCC(c2ccc(N3CCCC3)cc2)CC1 | – | inactive | – | inactive | – | inactive | inactive | 15 to 25 | 3.5 | > 60 | 2 to 3 | 6.3 | > 1000 | > 60 | 15 to 25 | > 60 | > 1000 | > 60 | > 60 | > 60 | Ratio IC50 [23]: > 1000; IC50 (Monoglyceride lipase): > 1000 nM; Ratio IC50 (Homo sapiens [24]): > 1000; half-life [25]: 15 to 25 min
O=C(Nc1cccnn1)N1CCC(=Cc2cccc(Oc3ccc(C(F)(F)F)cn3)c2)CC1 | – | – | – | – | – | – | – | – | – | – | – | – | – | – | – | – | – | – | – | – | inhibition [26]: inactive; inhibition [27]: inactive; inhibition [28]: Active

Reference: ChEMBL document CHEMBL4359929, “Piperidine and piperazine inhibitors of fatty acid amide hydrolase targeting excitotoxic pathology” (Bioorg Med Chem, 2019)
